Measured values published in ChEMBL document CHEMBL1127492, “Novel potassium channel openers: synthesis and pharmacological evaluation of new N-(substituted-3-pyridyl)-N'-alkylthioureas and related compounds” (1994).
Active and inactive are the calls of the source. The calls are words filed in the database; no cut-off is given here.

How the values were obtained:
Format in all cases: functional
Rattus norvegicus [1] = assay: Maximum percent fall in Systolic blood pressure (SBP) was measured in anesthetized normotensive rat for 30 mins after intravenous (iv) injection at 0.1 mg/kg dose
How it was run: (§1)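 Male normotensive rats under anesthesia; compound given as iv bolus via tail vein. Blood pressure and heart rate recorded by pressure transducer coupled to polygraph. Systolic pressure followed for 30 min after injection; value is maximum percent fall in SBP, n = 4.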

Rattus norvegicus [2] = assay: Maximum percent fall in Systolic blood pressure (SBP) was measured in anesthetized normotensive rat for 30 mins after intravenous (iv) injection at 0.3 mg/kg dose; how it was run: as §1
Rattus norvegicus [3] = organism: Rattus norvegicus; assay: Negative logarithm of the concentration causing a 100% inhibition of spontaneous mechanical activity in rat portal vein is determined in vitro
How it was run: (§2)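 Rat portal vein strips in buffer (pH 7.2) at 37 °C, gassed 5% CO2 in O2, under 0.5 g tension. Spontaneous contractions recorded isometrically by force-displacement transducer. Strips equilibrated 30 min, then compounds added cumulatively. Values are means of four independent experiments.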

Rattus norvegicus [4] = assay: Maximum percent fall in Systolic blood pressure (SBP) was measured in anesthetized normotensive rat for 30 mins after intravenous (iv) injection at 1 mg/kg dose; how it was run: as §1
Rattus norvegicus [5] = organism: Rattus norvegicus; assay: Negative logarithm of the concentration causing a 100% inhibition of spontaneous mechanical activity in rat portal vein is determined in vitro; No response; how it was run: as §2
Rattus norvegicus [6] = assay: Maximum percent fall in Systolic blood pressure (SBP) was measured in anesthetized normotensive rat for 30 mins after intravenous (iv) injection at 3 mg/kg dose; how it was run: as §1
Rattus norvegicus [7] = assay: Maximum percent fall in Systolic blood pressure (SBP) was measured in anesthetized normotensive rat for 30 mins after intravenous (iv) injection at 0.03 mg/kg dose; how it was run: as §1

Row | Compound | Decrease in SBP (Rattus norvegicus [1]) | Decrease in SBP (Rattus norvegicus [2]) | pEC100 (Rattus norvegicus [3]) | Decrease in SBP (Rattus norvegicus [4]) | pEC100 (Rattus norvegicus [5]) | Decrease in SBP (Rattus norvegicus [6]) | Decrease in SBP (Rattus norvegicus [7])
1 | CC(/N=C(\S)Nc1ccc(C#N)nc1)C(C)(C)C (stereo unspecified) | 13% | 28% | 5.7 | – | – | – | –
2 | CC(/N=C(\S)Nc1ccc(Nc2ccccc2)nc1)C(C)(C)C (stereo unspecified) | – | – | – | 5% | inactive | – | –
3 | N#CN/C(=N\[C@H]1C[C@H]2CC[C@@H]1C2)Nc1ccc(N)nc1 | 25% | 32% | 6.5 | – | – | – | –
4 | CC(/N=C(\S)Nc1ccc(-n2ccnc2)nc1)C(C)(C)C (stereo unspecified) | – | – | 3.7 | – | – | 11% | –
5 | CSc1ccc(N/C(S)=N/C(C)C(C)(C)C)cn1 (stereo unspecified) | – | 10% | 5 | – | – | – | –
6 | CC(C)(C)[C@H]1CC[C@@H](/N=C(\S)Nc2ccc(N)nc2)CC1 | – | – | – | 9% | inactive | – | –
7 | Nc1ccc(N/C(S)=N/C2CC3CCC2CC3)cn1 (stereo unspecified) | 26% | 43% | 7 | – | – | – | –
8 | CC(C)(C)C1CCCCC1/N=C(\S)Nc1ccc(N)nc1 (single isomer, unassigned) | – | – | 5 | 12% | – | – | –
9 | CC(/N=C(/NC#N)Nc1cccnc1)C(C)(C)C (stereo unspecified) | 37% | – | 7 | – | – | – | 26%
10 | CC1(C)CCCC[C@@H]1/N=C(\S)Nc1ccc(N)nc1 | – | – | 5.5 | 26% | – | – | –
11 | CC1(C)[C@@H]2CC[C@@]1(C)[C@H](NC(=S)Nc1ccc(N)nc1)C2 | 14% | – | 6.5 | 41% | – | – | –
12 | Nc1cncc(N/C(S)=N/C2CCCCC2)c1 | – | – | 5 | 7% | – | 23% | –
13 | CC1(C)CCC[C@H](/N=C(\S)Nc2ccc(N)nc2)C1 | – | – | 5 | 25% | – | – | –
14 | CC(/N=C(\S)Nc1ccc(NN)nc1)C(C)(C)C (stereo unspecified) | – | – | 4 | – | – | 26% | –
15 | CC(/N=C(\S)Nc1ccc(Cl)nc1)C(C)(C)C (stereo unspecified) | – | 27% | 5.7 | 41% | – | – | –
16 | Nc1ccc(N/C(S)=N/C23CC4CC(CC(C4)C2)C3)cn1 | – | – | 6.5 | 24% | – | – | –
17 | N#CN/C(=N\C1CC2CCC1CC2)Nc1ccc(N)nc1 (stereo unspecified) | 17% | 28% | 6 | – | – | – | –
18 | CC(/N=C(\S)Nc1ccc(C(N)=O)nc1)C(C)(C)C (stereo unspecified) | – | – | 5 | 9% | – | – | –
19 | CC(/N=C(\S)Nc1ccc(N)nc1)C(C)(C)C (stereo unspecified) | – | 29% | 6 | 32% | – | – | –
20 | N#CN/C(=N\C1CC2CCC1CC2)Nc1ccc(N)[n+]([O-])c1 (stereo unspecified) | – | 12% | 5 | 20% | – | – | –
21 | CC(C)(C)/N=C(\NC#N)Nc1ccc(N)[n+]([O-])c1 | – | – | 4.5 | 19% | – | 20% | –
22 | Nc1ccc(N/C(S)=N/C2CCCCC2)cn1 | – | – | 5 | 26% | – | 35% | –
23 | CC(N/C(=N\C#N)Nc1ccncc1)C(C)(C)C (stereo unspecified) [PINACIDIL ANHYDROUS] | 25% | 31% | 7 | – | – | – | –
24 | C[C@]12CC[C@H](CC1/N=C(\NC#N)Nc1ccc(N)nc1)C2 (stereo partly specified) | 26% | 33% | 7.5 | – | – | – | –

Row | Compound | Decrease in SBP (Rattus norvegicus [1]) | Decrease in SBP (Rattus norvegicus [2]) | pEC100 (Rattus norvegicus [3]) | Decrease in SBP (Rattus norvegicus [4]) | pEC100 (Rattus norvegicus [5]) | Decrease in SBP (Rattus norvegicus [6]) | Decrease in SBP (Rattus norvegicus [7])
25 | N#CN=C(Nc1ccc(N)[n+]([O-])c1)N[C@@H]1C[C@H]2CC[C@@H]1C2 | – | – | 6 | 16% | – | – | –
26 | C/N=C(\S)Nc1cnccc1N | – | – | – | – | inactive | 15% | –
27 | CCCC/N=C(\S)Nc1cnccc1N | – | – | 3 | – | – | 13% | –
28 | C[C@]12CC[C@H](C[C@H]1NC(=S)Nc1ccc(N)nc1)C2 | 27% | 36% | 7 | – | – | – | –
29 | CC(/N=C(\S)Nc1ccc(N2CCCCC2)nc1)C(C)(C)C (stereo unspecified) | – | – | – | 10% | inactive | – | –
30 | CC(/N=C(\S)Nc1ccc(NCCN)nc1)C(C)(C)C (stereo unspecified) | – | – | – | 3% | inactive | – | –
31 | CC(/N=C(\S)Nc1ccc(O)nc1)C(C)(C)C (stereo unspecified) | – | – | 4 | 7% | – | – | –
32 | CC(/N=C(\NC#N)Nc1ccc(N)nc1)C(C)(C)C (stereo unspecified) | – | 24% | 6 | 30% | – | – | –
33 | CC(/N=C(\NC#N)Nc1ccc(N)[n+]([O-])c1)C(C)(C)C (stereo unspecified) | – | 16% | 5.5 | 22% | – | – | –
34 | CC(C)(C)/N=C(\NC#N)Nc1ccc(N)nc1 | – | 15% | 6 | 28% | – | – | –
35 | CC(/N=C(\NC#N)Nc1cc[n+]([O-])cc1)C(C)(C)C (stereo unspecified) | – | 13% | 5 | – | – | – | –
36 | Cc1ccc(N/C(S)=N/C(C)C(C)(C)C)cn1 (stereo unspecified) | – | 18% | 5.7 | 30% | – | – | –
37 | C[C@]12CC[C@H](C[C@@H]1NC(=NC#N)Nc1ccc(N)[n+]([O-])c1)C2 | – | 18% | 6 | 31% | – | – | –
38 | Nc1ccc(N/C(S)=N/[C@H]2CC3C=CC2C3)cn1 (stereo partly specified) | 24% | 32% | 7 | – | – | – | –
39 | Nc1ncccc1/N=C(\S)NC1CCCCC1 | – | – | 4 | 9% | – | 21% | –
40 | CC(C)C/N=C(\S)Nc1ccc(N)nc1 | – | 12% | 4.7 | 23% | – | – | –
41 | CC1(C)[C@H]2CC[C@](C)(C2)[C@H]1NC(=S)Nc1ccc(N)nc1 | – | – | 5.5 | 29% | – | 39% | –
42 | C[C@@H]1[C@H](NC(=S)Nc2ccc(N)nc2)CC2C[C@@H]1C2(C)C | – | – | 5 | 16% | – | – | –
43 | COc1ccc(N/C(S)=N/C(C)C(C)(C)C)cn1 (stereo unspecified) | – | – | 5 | 17% | – | 30% | –
44 | Nc1ccc(NC(=S)NC2C[C@H]3CC[C@@H]2C3)cn1 (single isomer, unassigned; 22e) | 19% | 41% | 7 | – | – | – | –
45 | Nc1ccncc1/N=C(\S)NC1CCCCC1 | – | – | 5 | 22% | – | 27% | –
46 | Nc1ccc(NC(=S)NC2C[C@H]3CC[C@@H]2C3)cn1 (single isomer, unassigned; 22g) | – | 34% | 7 | 22% | – | – | –
47 | CNc1ccc(N/C(S)=N/C(C)C(C)(C)C)cn1 (stereo unspecified) | – | 8% | 5 | 25% | – | – | –
48 | CCC(C)(C)/N=C(\S)Nc1ccc(N)nc1 | – | 15% | 5 | 31% | – | – | –
